Screening data deposited in PubChem by several laboratories.
Hits are enriched below; roughly 9.6% of the tested compounds scored in any of these assays.
APP 5UTR inh – inhibitors of APP translation via 5'UTR reporter, primary screen, APP 5'UTR luciferase, SH-SY5Y cells; SH-SY5Y APP 5'UTR-luciferase reporter, luminescence; inhibition, % at 2 µM; 190,000 compounds, 0.82% hits; AID 1285, 2008;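 active means inhibition above a set limit, derived from the sample mean plus 3 SD, cut at about 45% in these data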
MT stabilizer – microtubule stabilizers in HeLa cells, primary screen, imaging, high-content imaging. % tubulin-high responders, % at 10 µM. AID 2205, 2009. 200,000 compounds, 0.83% hits. HeLa tubulin immunostaining HCS, 24 h; share of cells brighter than vehicle mean+2SD;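 active means plate Z-score above 3 for both tubulin-high and condensed-nucleus cell shares, with cell loss under 80%, at 10 µM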;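 further: anti alpha tubulin signal scored within the nucleus-defined area of each cell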
L major viab – Leishmania major promastigote growth inhibition, primary screen. Leishmania major promastigotes, resazurin fluorescence viability. 200,000 compounds, 9% hits. inhibition, % at 10 µM. AID 1063, 2008; in the data active means inhibition above about 50%;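 further: promastigotes grown with compound for 44 hours at 28 °C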
Ba/F3 V617F tox – reduced viability of JAK2V617F-dependent Ba/F3 cells, primary screen, JAK2V617F inhibitor project, cell-based, Ba/F3 EpoR-JAK2V617F, luminescence; ATP luminescence; inhibition, % at 5.6 µM; 220,000 compounds, 1.1% hits; AID 1446, 2008;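 active means inhibition above the campaign mean plus 3 SD over all tested compounds, cut at about 24% in these data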;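 further: cytokine-independent growth of Ba/F3 cells driven by EpoR plus mutant JAK2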
BaF3 tox – parental Ba/F3 cell viability inhibition, counter-screen for JAK2V617F inhibitor project, murine pro-B, CellTiter-Glo luminescence; inhibition, % at 5.6 µM; CellTiter-Glo ATP luminescence; AID 1486, 2009; 220,000 compounds, 1.1% hits;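 active means inhibition above a per-campaign cutoff, the mean inhibition of all tested compounds plus 3 SD, cut at about 27% in these data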
b-catenin transl – modulators of beta-catenin nuclear translocation, primary screen, imaging, HeLa cells, immunofluorescence, high-content; nuclear translocation activity, % at 5 µM; 190,000 compounds, 0.3% hits;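 active means nuclear translocation activity above 50% at 5 µM, with a well cell count of 50 or more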;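 further: per-cell ratio of nuclear to cytoplasmic median beta-catenin stain intensity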
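Test system: human HeLa cells, endogenous beta-catenin. Times: 24 h compound exposure, 37°C. Measured by: beta-catenin immunofluorescence imaging with DAPI.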
A number is an active result; - = inactive; . = no result given.

SMILES	APP 5UTR inh	MT stabilizer	L major viab	Ba/F3 V617F tox	BaF3 tox	b-catenin transl
O=C(CNC1CCCCC1)Nc1cc(S(=O)(=O)N2CCOCC2)ccc1Cl	-	-	-	-	-	-
COc1cccc(OC)c1CN1CCCC(C(=O)c2ccccc2SC)C1 (configuration not stated)	-	-	64.6	-	-	-
O=C(Nc1nc2ccccc2s1)C1CCCN1S(=O)(=O)c1ccc(Cl)cc1 (configuration not stated)	-	-	99	-	-	.
O/N=C/c1ccc(OCc2ccccc2)c(Cl)c1	-	-	-	-	-	-
C=CCn1c(O)c(C2=c3ccccc3=NC2=O)sc1=Nc1ccc(O)cc1	.	.	.	.	.	-
N#Cc1ccc(COC(=O)c2ccc(N3CCCC3)c([N+](=O)[O-])c2)cc1	-	-	-	-	-	-
O=C(CC(=O)c1cc(Cl)ccc1O)c1ccccc1	-	-	99	-	-	-
CCCCOC(=O)/C(=C\c1ccc([N+](=O)[O-])o1)NC(=O)c1ccccc1	-	-	83	-	-	-
OC1CCCN(Cc2ccc3c(c2)Cc2ccccc2-3)C1 (configuration not stated)	-	-	73	-	-	-
CCN(CC)CCCNC(=O)c1cc(-c2ccc(Cl)c(Cl)c2)on1	-	-	99	-	-	-
CCC1(C)OCC(Cn2c3ccccc3c3ccccc32)O1 (configuration not stated)	-	-	-	-	-	63
Cc1ccc2cc3cc(C(=O)NCCN4CCOCC4)oc3nc2c1	-	-	70	-	-	-
Nc1nnn(CC(=O)N/N=C/c2cccc3ccccc23)n1	62	-	-	-	-	-
CCCn1c2c(c(=N)c3c1CCC3)CCC2	.	.	.	46.4	54.4	-
CCc1cccc(CC)c1NC(=O)COC(=O)C1(c2ccc(Cl)cc2)CCCC1	-	-	-	-	-	-
COc1ccc(-c2[nH]c(-c3ccc(C)cc3)nc2SCC(=O)NC2CCCC2)cc1	-	-	84.0	-	-	-
COC(=O)C1(NC(=O)NC23CC4CC(CC(C4)C2)C3)CCCCC1	-	-	-	-	-	-
Cc1ccc(OCCCCn2ccnc2C)c(C)c1	-	-	89	-	-	-
Nc1[nH]n2c(=O)cc(-c3ccccc3)nc2c1N=Nc1ccccc1	-	-	98	-	-	-
C[C@H]1COC2=C1C(=O)C(=O)c1c2ccc2c1CCCC2(C)C	-	-	-	-	-	-
CN(c1ccccc1)S(=O)(=O)c1cccc(NC(=O)CSc2nncn2C)c1	-	-	57	-	-	-
CCOc1ccccc1NC(=O)CC1Nc2ccccc2NC1=O (configuration not stated)	-	-	-	-	-	-
CCOc1ncccc1C(=O)N1CCN(C(c2ccccc2)c2ccccc2)CC1	-	-	-	-	-	-
O=C(O)CSc1nc2c(c(C(F)(F)F)n1)CCc1ccccc1-2	-	-	-	-	-	-
CCNCc1cc(Br)c(OCC(=O)Nc2ccccc2)c(OC)c1	-	-	100.6	-	-	-
SMILES	APP 5UTR inh	MT stabilizer	L major viab	Ba/F3 V617F tox	BaF3 tox	b-catenin transl
O=C1ON=C(c2ccc(Cl)cc2)/C1=C/c1ccc(O)cc1	-	-	65	-	-	-
Nc1ccc2nc3c(c(Cl)c2c1)CCCC3	.	.	.	-	63	-
CCOC(=O)c1nnc2cc(C)nn2c1C	.	.	.	-	-	-
Oc1cccc(-c2nc3ccccc3s2)c1	-	-	-	-	-	-
Cc1ccc(S(=O)(=O)N(C)CC(=O)OCC(=O)c2c(N)n(C)c(=O)n(C)c2=O)cc1	-	-	-	-	-	-
COc1cc(S(=O)(=O)N(Cc2cccnc2)Cc2ccco2)ccc1-n1cnnn1	-	-	-	-	-	-
C=CCOc1ccccc1CN1CCSCC1	-	-	98	-	-	-
O=c1c2c3c(sc2n2cnnc2n1Cc1ccccc1)CN(Cc1ccccc1)CC3	-	-	100	-	-	.
Cc1c(C(=O)NCC(C)C)sc2nc(-c3ccc(F)cc3)cn12	-	-	-	-	-	-
Cc1c(/C=N/Nc2nc3ccccc3[nH]2)c2ccccc2n1C	.	.	.	-	-	-
